# Experimental data published in ChEMBL document CHEMBL1124462, “Synthesis, DNA binding, and biological evaluation of synthetic precursors and novel analogues of netropsin” (J Med Chem, 1989).
# Columns and labels:
# [1] = test system: HeLa; test: Minimum cytotoxic concentration required to cause a microscopically detectable alteration of normal cell morphology and show antiviral activity in HeLa cells; type: functional; details: Homo sapiens
# Summary of the method: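 HeLa cell cultures exposed to compound for the same duration as the antiviral assay, then examined microscopically. The minimum cytotoxic concentration is the lowest level causing detectable alteration of normal cell morphology. Values are in μg/mL.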
# [2] = test system: Nucleic Acid; test: Ratio of association constant of poly (dA-dT) and poly (dG-dC); type: nucleic-acid assay
# Summary of the method: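 Kapp for poly(dA-dT) and for poly(dG-dC) is each determined by ethidium bromide competition in 0.01 M cacodylate, pH 7.0, 25 °C, with 1.26 μM ethidium and 1 μM polynucleotide. IC50 comes from a fitted competition sigmoid and is converted to Kapp assuming a four-base-pair binding size. The ratio is taken between the two polynucleotides.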
# [3] = Dose required to inhibit Human T-Lymphoblast (Molt/4F) cell proliferation by 50%; type: functional; details: read-out: CD50 (the source's name)
# [4] = test system: Human alphaherpesvirus 2; test: Minimum inhibitory concentration required to reduce herpes simplex virus-2(G) induced cytopathogenicity by 50% in primary rabbit kidney cells (PRK); type: functional
# Summary of the method: (§1)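 Cell cultures (PRK, HeLa or Vero B) are infected at 100 × CCID50. Cytopathogenicity is recorded once it reaches completion in the untreated virus-infected controls. The minimum inhibitory concentration is given in μg/mL.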
# [5] = test system: Vero; test: Minimum inhibitory concentration required to reduce parainfluenza virus-3 induced cytopathogenicity by 50% in african green monkey (VeroB) cells; type: functional, Human respirovirus 3; details: Chlorocebus sabaeus; summary of the method: as §1
# [6] = test system: HeLa; test: Minimum inhibitory concentration required to reduce Coxsackie virus B4 induced cytopathogenicity by 50% in HeLa cells; type: functional; details: Homo sapiens; summary of the method: as §1
# [7] = test system: Mammalian orthoreovirus 1; test: Minimum inhibitory concentration required to reduce reovirus-1 induced cytopathogenicity by 50% in african green monkey (VeroB)cells; type: functional; summary of the method: as §1
# [8] = test system: Human alphaherpesvirus 1; test: Minimum inhibitory concentration required to reduce herpes simplex virus-1 (KOS) induced cytopathogenicity by 50% in primary rabbit kidney cells(PRK); type: functional; summary of the method: as §1
# [9] = test system: Semliki Forest virus; test: Minimum inhibitory concentration required to reduce semliki forest virus induced cytopathogenicity by 50% in african green monkey (VeroB) cells; type: functional; summary of the method: as §1
# [10] = species on record: Oryctolagus cuniculus; test: Minimum cytotoxic concentration required to cause a microscopically detectable alteration of normal cell morphology and show antiviral activity in primary rabbit kidney (PRK) cells; type: functional
# [11] = test system: FM3A; test: In vitro inhibition of FM3A (murine mammary carcinoma) cell proliferation.; type: functional; details: Mus musculus, read-out: CD50 (the source's name)
# [12] = test system: Nucleic Acid; test: Association constant against the polynucleotide poly (dA-dT).; type: nucleic-acid assay
# Summary of the method: (§2)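 Competition with ethidium bromide binding at 25 °C in 0.01 M cacodylate buffer, pH 7.0, with 1.26 μM ethidium bromide and 1 μM polynucleotide. Bound ethidium is estimated from its fluorescence increase (V = 34 for poly(dA-dT), 25 for poly(dG-dC)). IC50 for 50% ethidium displacement comes from a fitted competition sigmoid. Kapp is calculated from IC50 assuming a binding size of four base pairs.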
# [13] = test system: Vero; test: Minimum inhibitory concentration required to reduce Coxsackie virus B4 induced cytopathogenicity by 50% in african green monkey (VeroB) cells; type: functional, Coxsackievirus B4; details: Chlorocebus sabaeus; summary of the method: as §1
# [14] = test system: Nucleic Acid; test: Association constant against polynucleotide poly (dG-dC); type: nucleic-acid assay; summary of the method: as §2
# [15] = test system: Vesicular stomatitis virus; test: Minimum inhibitory concentration required to reduce vesicular stomatitis virus induced cytopathogenicity by 50% in primary rabbit kidney cells (PRK); type: functional
# [16] = test system: Vero; test: Minimum cytotoxic concentration required to cause a microscopically detectable alteration of normal cell morphology and show antiviral activity in african green monkey (Vero B) cells; type: functional; details: Chlorocebus sabaeus
# [17] = test system: Raji; test: Dose required to inhibit Human B-Lymphoblast (Raji) cell proliferation by 50%; type: functional; details: read-out: CD50 (the source's name)
# [18] = test system: L1210; test: Dose required to inhibit Murine leukemia (L1210) cell proliferation by 50%; type: functional; details: Mus musculus, read-out: CD50 (the source's name)
# [19] = test system: Sindbis virus; test: Minimum inhibitory concentration required to reduce Sindbis virus induced cytopathogenicity by 50% in african green monkey (VeroB) cells; type: functional; summary of the method: as §1
Compound,MCC [1] [µg/mL],Ratio [2],CC50 [3] [µg/mL],MIC [4] [µg/mL],MIC [5] [µg/mL],MIC [6] [µg/mL],MIC [7] [µg/mL],MIC [8] [µg/mL],MIC [9] [µg/mL],MCC [10] [µg/mL],CC50 [11] [µg/mL],K app [12] [M⁻¹],MIC [13] [µg/mL],K app [14] [M⁻¹],MIC [15] [µg/mL],MCC [16] [µg/mL],CC50 [17] [µg/mL],CC50 [18] [µg/mL],MIC [19] [µg/mL]
CC(NC(=O)c1cc(NC(=O)c2cc([N+](=O)[O-])cn2C)cn1C)C(=O)NC(C)C(=O)OC(C)(C)C (stereo not given),> 400,0.033,29,> 200,> 200,> 200,> 200,> 100,> 200,>400,27.2,650,> 200,20000,> 100,> 200,33,28.8,> 100
C[C@H](NC(=O)[C@H](C)NC(=O)[C@H](C)NC(=O)c1cc(NC(=O)c2cc(NC(=O)CNC(=N)N)cn2C)cn1C)C(=O)O,> 400,< 0.02,> 100,> 400,> 400,> 400,> 200,> 400,> 400,>400,> 100,< 100,> 400,5000,> 400,> 400,> 100,> 100,> 400
Cn1cc([N+](=O)[O-])cc1C(=O)O,> 400,,> 100,> 400,> 400,> 400,> 400,> 400,> 400,>400,> 100,,> 200,,> 400,> 400,> 100,> 100,> 400
COC(=O)c1cc(NC(=O)c2cc([N+](=O)[O-])cn2C)cn1C,> 40,,> 100,> 10,> 10,> 40,> 10,> 10,> 10,>40,> 100,,> 10,,> 40,> 40,> 100,> 100,> 10
Cn1cc(NC(=O)c2cc(NC(=O)c3cc(NC=O)cn3C)cn2C)cc1C(=O)NCCC(=N)N,,3400,,,,,,,,,,8.5e+07,,25000,,,,,
Cn1cc(NC(=O)CNC(=N)N)cc1C(=O)NCCCNCCCCN,> 400,5.26,> 200,> 400,> 200,> 400,> 200,> 400,> 400,>400,> 200,,> 400,,> 400,> 400,> 200,> 200,> 400
CC(NC(=O)c1cc(NC(=O)c2cc(NC(=O)CNC(=N)N)cn2C)cn1C)C(=O)O (stereo not given),> 200,,> 100,> 200,> 200,> 200,> 200,> 200,> 200,>200,> 100,< 100,> 200,< 100,> 200,> 200,> 100,> 100,> 200
Cn1cc([N+](=O)[O-])cc1C(=O)NCCC(=N)N,> 400,,> 50,> 200,> 200,> 400,> 200,> 200,> 200,>400,,< 100,> 200,< 100,> 400,> 400,> 50,> 50,> 200
